Laboratory results reported in ChEMBL document CHEMBL4477254, “Synthesis and biological evaluation of some novel triazole hybrids of curcumin mimics and their selective anticancer activity against breast and prostate cancer cell lines” (Bioorg Med Chem Lett, 2016).
Values after ≈ are worked out from the molar mass of the structure shown. Active and inactive are the calls of the source. The rule behind the calls is not given here.

Tests used:
MCF7 [1] = assay: Induction of apoptosis in human MCF7 cells assessed as early apoptotic cells at 6 uM after 24 hrs by annexin V-FITC/propidium iodide staining based flow cytometry (reference value: 7.36%); assay type: functional
In short: (§1)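 Apoptosis by Annexin V-FITC/PI dual staining: MCF-7 cells treated 24 h at 3, 6 and 9 µM, then harvested, stained and acquired by flow cytometry; early apoptotic = AnnexinV+/PI−, live = AnnexinV−/PI−, necrotic = AnnexinV−/PI+.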

DU-145 [2] = assay: Cytotoxicity against human DU145 cells assessed as decrease in cell viability after 24 hrs by MTT assay; assay type: functional, cell-based; conditions: DU-145, 24 h
In short: (§2)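 Cell viability by MTT after 24 h compound exposure; curcumin as standard. IC50 in µM from three independent experiments, expressed as mean ± SE.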

MCF7 [3] = assay: Cell cycle arrest in human MCF7 cells assessed as accumulation at S phase at 9 uM after 24 hrs by propidium iodide staining based flow cytometry (reference value: 34.03%); assay type: functional
In short: (§3)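 Cells treated 24 h with test compound, MCF-7 at various concentrations and PC-3 at various concentrations; cells harvested, stained with propidium iodide and acquired by flow cytometry for cell cycle phase distribution.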

DU-145 [4] = assay: Potency index, ratio of curcumin IC50 to compound IC50 in human DU145 cells; assay type: functional
In short: (§4)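 IC50 came from an MTT viability assay after 24 h compound exposure, with curcumin run as the standard. Values are mean ± SE of three independent experiments. The index is the curcumin IC50 divided by the compound IC50 in the same cell line.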

[5] = Solubility of the compound in distilled water after 24 hrs by HPLC based shake flask method; assay type: physicochemical
MCF7 [6] = assay: Cytotoxicity against human MCF7 cells assessed as decrease in cell viability after 24 hrs by MTT assay; assay type: functional, cell-based; conditions: MCF7, 24 h; in short: as §2
MCF7 [7] = assay: Induction of morphological changes in human MCF7 cells assessed as decrease in cell number at 1 to 6 uM after 24 hrs by phase contrast microscopy; assay type: functional, cell-based
In short: (§5)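 Cells were exposed to a range of concentrations for 24 h. Cell number and morphology, including detachment from the surface, were assessed by phase-contrast microscopy at 10X magnification.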

4T1 [8] = assay: Cytotoxicity against mouse 4T1 cells assessed as decrease in cell viability after 24 hrs by MTT assay; assay type: functional, cell-based; conditions: 4T1, 24 h; in short: as §2
MCF7 [9] = assay: Cell cycle arrest in human MCF7 cells assessed as accumulation at G2/M phase at 3 uM after 24 hrs by propidium iodide staining based flow cytometry (reference value: 20.30%); assay type: functional; in short: as §3
[10] = Stability of the compound in simulated gastric fluid assessed as compound remaining after 1 hr at 37 degC by UPLC analysis; assay type: ADME; conditions: read-out: Stability
[11] = Intrinsic clearance in liver microsomes (unknown origin) assessed per mg of protein at 5 ug/ml in presence of NADPH by UPLC analysis; assay type: ADME, Microsome
[12] = Protein binding in rat plasma at 8 ug/ml after 15 mins by UPLC based charcoal adsorption method; assay type: ADME, cell-free; conditions: read-out: PPB (converted)
HEK293 = assay: Cytotoxicity against human HEK293 cells assessed as decrease in cell viability after 24 hrs by MTT assay; assay type: cell-based; conditions: HEK293, 24 h; in short: as §2
MCF7 [13] = assay: Induction of apoptosis in human MCF7 cells assessed as early apoptotic cells at 3 uM after 24 hrs by annexin V-FITC/propidium iodide staining based flow cytometry (reference value: 7.36%); assay type: functional; in short: as §1
MDA-MB-231 [14] = assay: Potency index, ratio of curcumin IC50 to compound IC50 in human MDA-MB-231 cells; assay type: functional; in short: as §4
PC-3 [15] = assay: Potency index, ratio of curcumin IC50 to compound IC50 in human PC3 cells; assay type: functional; in short: as §4
[16] = Stability in rat plasma assessed as compound remaining after 2 hrs at 37 degC by UPLC analysis; assay type: ADME, cell-free; conditions: read-out: Stability
In short: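 Compound was incubated in plasma, and the percentage remaining intact was calculated at time points up to 2 h.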

PC-3 [17] = assay: Cytotoxicity against human PC3 cells assessed as decrease in cell viability after 24 hrs by MTT assay; assay type: functional, cell-based; conditions: PC-3, 24 h; in short: as §2
MCF7 [18] = assay: Cell cycle arrest in human MCF7 cells assessed as accumulation at S phase at 6 uM after 24 hrs by propidium iodide staining based flow cytometry (reference value: 34.03%); assay type: functional; in short: as §3
4T1 [19] = assay: Potency index, ratio of curcumin IC50 to compound IC50 in mouse 4T1 cells; assay type: functional; in short: as §4
MDA-MB-231 [20] = assay: Cytotoxicity against human MDA-MB-231 cells assessed as decrease in cell viability after 24 hrs by MTT assay; assay type: functional, cell-based; conditions: MDA-MB-231, 24 h; in short: as §2
MCF7 [21] = assay: Induction of morphological changes in human MCF7 cells assessed as cell detachment at >6 uM after 24 hrs by phase contrast microscopy; assay type: functional, cell-based; in short: as §5
[22] = Stability of the compound in simulated intestinal fluid assessed as compound remaining after 2 hrs at 37 degC by UPLC analysis; assay type: ADME; conditions: read-out: Stability
MCF7 [23] = assay: Inhibition of colony formation in human MCF7 cells at 3 to 6 uM incubated for 24 hrs measured till day 7 by crystal violet staining based assay; assay type: functional, cell-based
In short: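 Cells were treated with a range of concentrations for 24 h. The medium was then replaced with complete medium and cells were grown for 7 days. Colonies were stained with 0.1% crystal violet.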

PC-3 [24] = assay: Induction of apoptosis in human PC3 cells assessed as late apoptotic cells at 8.8 uM after 24 hrs by annexin V-FITC/propidium iodide staining based flow cytometry (reference value: 0.80%); assay type: functional
In short: (§6)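 MCF-7 cells exposed to 3, 6 or 9 μM and PC-3 cells to 4.8 or 8.8 μM for 24 h, then harvested and dual-stained with Annexin V-FITC/PI and read by flow cytometry. Gates: live AnnexinV⁻/PI⁻, early apoptotic AnnexinV⁺/PI⁻, necrotic AnnexinV⁻/PI⁺.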

PC-3 [25] = assay: Induction of morphological changes in human PC3 cells assessed as decrease in cell number at 2.4 to 8.8 uM after 24 hrs by phase contrast microscopy; assay type: functional, cell-based; in short: as §5
[26] = Intrinsic clearance in liver microsomes (unknown origin) assessed per mg of protein at 8 ug/ml in presence of NADPH by UPLC analysis; assay type: ADME, Microsome
PC-3 [27] = assay: Cell cycle arrest in human PC3 cells assessed as accumulation at G2/M phase at 4.8 uM after 24 hrs by propidium iodide staining based flow cytometry (reference value: 2.25%); assay type: functional; in short: as §3
PC-3 [28] = assay: Induction of apoptosis in human PC3 cells assessed as early apoptotic cells at 4.8 uM after 24 hrs by annexin V-FITC/propidium iodide staining based flow cytometry (reference value: 4.44%); assay type: functional; in short: as §6
[29] = Drug metabolism in liver microsomes (unknown origin) assessed as compound remaining at 8 ug/ml after 5 mins in presence of NADPH by UPLC analysis; assay type: ADME, Microsome; conditions: read-out: Drug metabolism
In short: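 Microsomal metabolic stability; percentage of compound remaining intact measured after 5 min incubation in presence of microsomes.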

PC-3 [30] = assay: Cell cycle arrest in human PC3 cells assessed as accumulation at G0/G1 phase at 4.8 uM after 24 hrs by propidium iodide staining based flow cytometry (reference value: 72.73%); assay type: functional; in short: as §3
PC-3 [31] = assay: Cell cycle arrest in human PC3 cells assessed as accumulation at S phase at 8.8 uM after 24 hrs by propidium iodide staining based flow cytometry (reference value: 25.01%); assay type: functional; in short: as §3
PC-3 [32] = assay: Induction of morphological changes in human PC3 cells at 2.4 to 8.8 uM after 24 hrs by phase contrast microscopy; assay type: functional, cell-based; in short: as §5

solubility thermodynamic at 24 h [5] [µg/mL]	remaining at 1 h [10] [%]	fraction unbound at 0.25 h, 8 ug/ml [12]	remaining at 2 h [16] [%]	remaining at 2 h [22] [%]	SMILES	IC50 (DU-145 [2]) [µM]	Ratio IC50 (DU-145 [4])	IC50 (MCF7 [6]) [µM]	IC50 (4T1 [8]) [µM]	IC50 (HEK293) [µM]	Ratio IC50 (MDA-MB-231 [14])	Ratio IC50 (PC-3 [15])	IC50 (PC-3 [17]) [µM]	Ratio IC50 (4T1 [19])	IC50 (MDA-MB-231 [20]) [µM]	other results
2.08 (≈ 4.16 µM)	85	0.188	96	65	O=C1/C(=C/c2ccccc2F)CN(Cc2cn(Cc3ccc(F)cc3)nn2)C/C1=C\c1ccccc1F	8.7	≤ 9.5	6	6.4	46	<=8.3	<=5.7	19.4	<=9.3	10	Activity (MCF7 [1]): 30.56%; Activity (MCF7 [3]): 62.67%; Activity (MCF7 [7]): Active; Activity (MCF7 [9]): 25.7%; CLint [11]: 176 µL/min/mg; Activity (MCF7 [13]): 25.08%; Activity (MCF7 [18]): 44.43%; Activity (MCF7 [21]): Active; inhibition (MCF7 [23]): Active
1.12 (≈ 2.27 µM)	92	0.0301	90	30	Cc1ccc(/C=C2\CN(Cc3cn(Cc4ccccc4F)nn3)C/C(=C\c3ccc(C)cc3)C2=O)cc1	9.5	≤ 9.5	28.7	18	> 100	<=8.3	<=5.7	8.8	<=9.3	10	Activity (PC-3 [24]): 0.88%; Activity (PC-3 [25]): Active; CLint [26]: 87 µL/min/mg; Activity (PC-3 [27]): 8.36%; Activity (PC-3 [28]): 13.02%; remaining at 5 min, 8 ug/ml [29]: 66%; Activity (PC-3 [30]): 70.62%; Activity (PC-3 [31]): 23.61%; Activity (PC-3 [32]): Active
